From ChEMBL document CHEMBL2176883, “Aminopiperidine sulfonamide Cav2.2 channel inhibitors for the treatment of chronic pain” (J Med Chem, 2012) come the findings set out here.

The target in data set [1] is T1, Cav1.2 (Homo sapiens, UniProt Q13936). Kind of data set: Inhibition of Cav1.2 assessed as inhibition of calcium flux at 3 uM by cell based FLIPR assay. The gist of the method: (§1)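 Cav1.2 counterscreen using a related calcium-influx FLIPR assay, run as % inhibition at single concentrations or as a titration.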
For orientation: Calcium assays in cells follow changes in intracellular calcium, usually with a dye or a luminescent sensor.

Data set [2] addresses T1, Cav1.2. Nature of the data set: Inhibition of Cav1.2 assessed as inhibition of calcium flux at 1 uM by cell based FLIPR assay. An outline of the steps: as §1
Data set [3] addresses T2, hERG (Homo sapiens, UniProt Q12809). Nature of the data set: Displacement of [35S]-MK-0499 from human ERG at 10 uM. Particulars: probe [35S]-MK-0499. The gist of the method: (§2)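 hERG binding was measured as displacement of 35S-labeled MK-0499 at single test concentrations.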
For data set [4], the target named is T2, hERG. Nature of the data set: Displacement of [35S]-MK-0499 from human ERG at 1 uM. Conditions: probe [35S]-MK-0499. An outline of the steps:
as §2

In data set [5] the target is T3, Voltage-dependent N-type calcium channel subunit alpha-1B (Homo sapiens, UniProt Q00975). Kind of data set: Inhibition of Cav2.2 expressed HEK293 cells assessed as inhibition of calcium flux by FLIPR assay in presence of 30 mM of potassium. The data set is classed as cell-based. An outline of the steps:
(§3)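 Calcium influx was read with a calcium-sensitive dye on FLIPR Tetra in CBK cells expressing α1B-1, α2-δ and β3a with Kir2.3. Cells were preincubated with compound in 30 mM K+, then channels were opened by 1:1 addition of 140 mM K+ solution. Compounds were screened at 1 μM, then titrated over 10 points (0.001–30 μM) in quadruplicate, mean ± SD. Values are averages of n ≥ 3.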
Target sequence in this assay (Q00975 whole entry): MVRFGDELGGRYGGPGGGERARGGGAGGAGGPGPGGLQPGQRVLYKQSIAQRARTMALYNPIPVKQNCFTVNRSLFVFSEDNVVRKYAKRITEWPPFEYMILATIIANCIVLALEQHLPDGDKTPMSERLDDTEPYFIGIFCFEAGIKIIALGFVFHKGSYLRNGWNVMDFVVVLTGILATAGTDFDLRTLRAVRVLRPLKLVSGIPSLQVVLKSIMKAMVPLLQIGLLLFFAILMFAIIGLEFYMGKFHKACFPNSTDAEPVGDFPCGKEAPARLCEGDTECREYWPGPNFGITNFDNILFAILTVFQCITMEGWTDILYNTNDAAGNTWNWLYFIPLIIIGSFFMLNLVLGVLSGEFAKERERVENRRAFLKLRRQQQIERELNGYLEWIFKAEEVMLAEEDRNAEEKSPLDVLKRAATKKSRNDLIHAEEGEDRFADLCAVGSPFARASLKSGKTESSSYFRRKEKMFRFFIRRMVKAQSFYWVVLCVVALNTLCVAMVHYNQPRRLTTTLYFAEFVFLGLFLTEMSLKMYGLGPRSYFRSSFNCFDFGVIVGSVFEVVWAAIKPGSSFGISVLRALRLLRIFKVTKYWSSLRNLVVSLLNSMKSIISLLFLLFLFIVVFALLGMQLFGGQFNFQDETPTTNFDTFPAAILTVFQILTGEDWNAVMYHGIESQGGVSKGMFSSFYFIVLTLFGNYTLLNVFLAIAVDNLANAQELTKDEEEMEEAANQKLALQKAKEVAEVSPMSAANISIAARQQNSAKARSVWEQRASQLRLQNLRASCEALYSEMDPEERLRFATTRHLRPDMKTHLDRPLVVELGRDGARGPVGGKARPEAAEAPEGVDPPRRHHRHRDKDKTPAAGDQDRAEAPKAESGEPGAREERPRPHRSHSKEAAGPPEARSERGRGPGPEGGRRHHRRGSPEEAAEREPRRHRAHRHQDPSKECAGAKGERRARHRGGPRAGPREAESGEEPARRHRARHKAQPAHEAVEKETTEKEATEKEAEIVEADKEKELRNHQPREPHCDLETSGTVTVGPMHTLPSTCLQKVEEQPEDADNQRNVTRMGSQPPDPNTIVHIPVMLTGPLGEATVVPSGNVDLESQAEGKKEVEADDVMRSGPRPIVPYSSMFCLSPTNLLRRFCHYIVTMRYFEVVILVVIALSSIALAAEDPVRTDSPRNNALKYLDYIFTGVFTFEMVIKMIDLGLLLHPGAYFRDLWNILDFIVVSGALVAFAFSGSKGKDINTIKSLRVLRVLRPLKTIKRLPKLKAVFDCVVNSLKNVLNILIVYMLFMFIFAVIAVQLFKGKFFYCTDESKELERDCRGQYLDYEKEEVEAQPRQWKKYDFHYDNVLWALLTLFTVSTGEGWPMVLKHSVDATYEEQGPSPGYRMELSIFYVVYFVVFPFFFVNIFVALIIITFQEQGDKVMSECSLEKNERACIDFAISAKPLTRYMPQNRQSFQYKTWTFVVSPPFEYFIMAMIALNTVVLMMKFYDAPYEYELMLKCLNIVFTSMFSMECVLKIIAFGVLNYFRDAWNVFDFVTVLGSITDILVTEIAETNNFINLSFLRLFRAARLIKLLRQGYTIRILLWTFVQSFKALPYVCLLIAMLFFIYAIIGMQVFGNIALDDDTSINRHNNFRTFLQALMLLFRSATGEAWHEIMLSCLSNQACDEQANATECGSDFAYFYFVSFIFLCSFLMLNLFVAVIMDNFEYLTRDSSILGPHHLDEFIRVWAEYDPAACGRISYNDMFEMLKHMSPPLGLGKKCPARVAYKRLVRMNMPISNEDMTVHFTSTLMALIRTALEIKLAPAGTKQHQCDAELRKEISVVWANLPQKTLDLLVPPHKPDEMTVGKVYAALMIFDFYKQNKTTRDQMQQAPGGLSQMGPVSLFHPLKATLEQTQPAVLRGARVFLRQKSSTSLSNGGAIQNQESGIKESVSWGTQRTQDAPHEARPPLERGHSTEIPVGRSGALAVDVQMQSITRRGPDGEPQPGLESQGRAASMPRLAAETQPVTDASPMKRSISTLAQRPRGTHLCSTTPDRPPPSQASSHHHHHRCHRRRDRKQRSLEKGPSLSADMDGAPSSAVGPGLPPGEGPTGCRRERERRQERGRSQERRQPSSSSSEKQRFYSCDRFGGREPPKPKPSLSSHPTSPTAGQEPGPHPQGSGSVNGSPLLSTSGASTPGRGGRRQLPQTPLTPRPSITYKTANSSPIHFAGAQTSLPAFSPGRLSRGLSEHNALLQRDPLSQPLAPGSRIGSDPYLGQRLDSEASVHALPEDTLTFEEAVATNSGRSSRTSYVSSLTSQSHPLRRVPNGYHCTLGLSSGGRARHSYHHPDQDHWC

Data set [6] deals with Rattus norvegicus. Kind of data set: Antinociceptive activity in rat assessed as reversal of complete Freund's adjuvant-induced pain at 10 mg/kg, po after 3 hrs. It is filed as functional. The gist of the method:
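Rats had complete Freund's adjuvant-induced inflammatory pain and got oral dosing. Allodynia was read at 1 and 3 h postdose. Percent reversal per rat = (postdose − predose)/(preinjury − predose). Groups had at least six animals, reported as mean + SEM.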

In data set [7] the target is T3, Voltage-dependent N-type calcium channel subunit alpha-1B. Nature of the data set: Inhibition of Cav2.2 expressed HEK293 cells assessed as inhibition of calcium flux at 1 uM by FLIPR assay. The data set is classed as cell-based. An outline of the steps: as §3
Target sequence in this assay (Q00975 whole entry, looked up): as the sequence (Q00975 whole entry) above
The nature of data set [8]: Plasma concentration in rat SNL neuropathic pain model at 10 mg/kg, po after 3.5 hrs. The data set is classed as ADME, organism-based. Also noted: dose 10 mg/kg, route oral.
Data set [9] has as its system Rattus norvegicus. Kind of data set: Analgesic activity in rat SNL neuropathic pain model assessed as reversal of mechanical allodynia at 10 mg/kg, po after 3 hrs. It is filed as functional.
Data set [10] relates to Rattus norvegicus. Kind of data set: Analgesic activity in rat SNL neuropathic pain model assessed as reversal of mechanical allodynia at 10 mg/kg, po after 1 hr. It is filed as functional.
The subject of data set [11] is Rattus norvegicus. Kind of data set: Antinociceptive activity in rat assessed as reversal of complete Freund's adjuvant-induced pain at 30 mg/kg, po after 3 hrs. The data set is classed as functional. The gist of the method:
(§4)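 In the rat CFA inflammatory pain model, compound was given orally at 30 mg/kg and allodynia was read at 1 and 3 h postdose. Average % reversal = (postdose − predose)/(preinjury − predose) for each rat, n = 6. Plasma exposure at 3 h was measured in satellite rats (n = 2).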

For data set [12], the system named is Rattus norvegicus. Nature of the data set: Antinociceptive activity in rat assessed as reversal of complete Freund's adjuvant-induced pain at 30 mg/kg, po after 1 hr. The data set is classed as functional. An outline of the steps:
as §4

Data set [13] has as its system Rattus norvegicus. Nature of the data set: Antinociceptive activity in rat assessed as reversal of complete Freund's adjuvant-induced pain at 3 mg/kg, iv after 3 hrs. It is filed as functional.
For data set [14], the system named is Rattus norvegicus. Nature of the data set: Antinociceptive activity in rat assessed as reversal of complete Freund's adjuvant-induced pain at 3 mg/kg, iv after 1 hr. It is filed as functional.
Data set [15] is described as follows: Half life in rat at 3 mg/kg, po and 1 mg/kg, iv. It is filed as ADME, organism-based. Particulars: in vivo. The gist of the method:
(§5)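 Rat pharmacokinetics from iv and po arms: 0.6 mg/kg iv with 1.8 mg/kg po, or 1 mg/kg iv with 3 mg/kg po. AUC was normalized to po dose (μM·h·kg/mg). Clearance (mL/min/kg) and half-life come from the iv arm, and F% is oral bioavailability.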

A short description of data set [16]: Plasma clearance in rat at 3 mg/kg, po and 1 mg/kg, iv. It is filed as ADME, organism-based. An outline of the steps: as §5
Data set [17] relates to Rattus norvegicus. Kind of data set: Dose normalized AUC in rat at 1.8 mg/kg, po and 0.6 mg/kg, iv. Particulars: in vivo. The data set is classed as ADME, organism-based. An outline of the steps: as §5
Data set [18] can be described thus: Oral bioavailability in rat at 3 mg/kg. It is filed as ADME, organism-based. Particulars: in vivo. The gist of the method: as §5
Data set [19] can be described thus: Metabolic stability in rat liver microsomes assessed as compound remaining at 1 uM after 1 hr. It is filed as ADME, Microsome. Particulars: read-out: Stability. An outline of the steps: (§6)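 Compound at 1 μM was incubated with human or rat liver microsomes (1 mg/mL) for 1 h, and the percentage of parent remaining was determined.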
Background: Liver microsomes are a subcellular fraction often used to study metabolism.

Data set [20] in a line: Metabolic stability in human liver microsomes assessed as compound remaining at 1 uM after 1 hr. It is filed as ADME, Microsome. Particulars: read-out: Stability. An outline of the steps:
as §6

T2 sequence (Q12809 whole entry): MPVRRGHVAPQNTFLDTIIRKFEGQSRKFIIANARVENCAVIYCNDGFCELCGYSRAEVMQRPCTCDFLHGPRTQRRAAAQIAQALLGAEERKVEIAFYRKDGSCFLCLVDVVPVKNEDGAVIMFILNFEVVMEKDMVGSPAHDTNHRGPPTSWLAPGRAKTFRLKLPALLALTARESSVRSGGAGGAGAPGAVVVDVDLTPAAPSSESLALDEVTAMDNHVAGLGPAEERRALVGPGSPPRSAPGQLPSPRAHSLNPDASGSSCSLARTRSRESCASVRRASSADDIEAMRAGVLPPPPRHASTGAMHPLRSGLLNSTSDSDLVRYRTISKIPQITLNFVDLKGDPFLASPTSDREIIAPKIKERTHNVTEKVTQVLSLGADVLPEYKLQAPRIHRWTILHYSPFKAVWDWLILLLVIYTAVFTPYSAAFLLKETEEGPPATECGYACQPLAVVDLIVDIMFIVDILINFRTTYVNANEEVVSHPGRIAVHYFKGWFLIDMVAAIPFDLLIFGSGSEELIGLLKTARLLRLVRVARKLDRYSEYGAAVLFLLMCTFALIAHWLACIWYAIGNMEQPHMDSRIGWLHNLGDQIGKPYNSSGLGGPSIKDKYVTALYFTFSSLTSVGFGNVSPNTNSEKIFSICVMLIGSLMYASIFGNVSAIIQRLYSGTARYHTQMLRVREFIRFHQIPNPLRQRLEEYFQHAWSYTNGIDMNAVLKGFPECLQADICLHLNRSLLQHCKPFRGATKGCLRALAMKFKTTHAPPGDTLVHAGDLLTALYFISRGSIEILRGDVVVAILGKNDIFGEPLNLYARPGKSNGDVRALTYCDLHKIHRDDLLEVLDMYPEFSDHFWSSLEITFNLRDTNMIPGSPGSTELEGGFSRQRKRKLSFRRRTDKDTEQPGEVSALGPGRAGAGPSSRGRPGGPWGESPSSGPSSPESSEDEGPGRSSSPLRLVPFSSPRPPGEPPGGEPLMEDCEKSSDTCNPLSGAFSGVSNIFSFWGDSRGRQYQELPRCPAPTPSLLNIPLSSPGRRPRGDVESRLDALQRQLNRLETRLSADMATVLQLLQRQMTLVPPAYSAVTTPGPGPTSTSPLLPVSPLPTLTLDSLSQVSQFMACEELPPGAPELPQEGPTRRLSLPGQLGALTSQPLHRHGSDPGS

What is called inhibition is how much of the control response was suppressed. One may read the IC50 as the concentration that inhibits the measured activity by half. For the molecule `CN(C)c1cccc(C(=O)N2CCC(N(C3CC3)S(=O)(=O)c3cccc(C(F)(F)F)c3)CC2)c1`, in [1], the inhibition at 3 µM came out at 63%. Moreover, the inhibition at 1 µM in data set [2] is 40%; in [4], 0%. In addition, the inhibition at 10 µM in [3] was 51%. Besides, the IC50 in data set [5] turned out to be 240 nM.

For `CC(C)C[C@H](CN)CC(=O)O` [PREGABALIN], the Activity in data set [6] came to 58%.

Consider `O=C(c1ccccc1)N1CCC(N(C2CC2)S(=O)(=O)c2cccc(C(F)(F)F)c2)CC1`, for which, in [7], the inhibition amounted to 42%.

Turning to `CS(=O)(=O)c1cccc(C(=O)N2CCC(N(C3CC3)S(=O)(=O)c3cccc(C(F)(F)F)c3)CC2)c1`, the inhibition in [7] was found to be 15%.

In [3], `COC(=O)c1cccc(C(=O)N2CCC(N(C3CC3)S(=O)(=O)c3cccc(C(F)(F)F)c3)CC2)c1` had an inhibition at 10 µM of 66%. Also, the inhibition at 1 µM in data set [4] came out at 2.4%. In addition, the IC50 in data set [5] was 380 nM.

As for `O=C(c1cccc(OC(F)(F)F)c1)N1CCC(N(C2CC2)S(=O)(=O)c2cccc(C(F)(F)F)c2)CC1`, the inhibition at 3 µM in [1] was 78%. Besides, the results for the inhibition at 1 µM in [2] and in data set [4] were 60% and 4%, respectively. Also, the inhibition at 10 µM in data set [3] worked out at 72%. In data set [5], the concentration for half-maximal inhibition (IC50) is 370 nM.

With `CS(=O)(=O)c1ccc(C(=O)N2CCC(N(C3CC3)S(=O)(=O)c3cccc(C(F)(F)F)c3)CC2)cc1`, in data set [7], the inhibition was 52%.

As for `O=C(c1ccc(OC(F)(F)F)cc1)N1CCC(N(C2CC2)S(=O)(=O)c2cccc(C(F)(F)F)c2)CC1`, the inhibition at 3 µM in data set [1] worked out at 88%. Besides, the inhibition at 1 µM in [2] came out at 73%; in data set [4], 0%. For the same molecule, in [3], the inhibition at 10 µM was determined as 77%. The IC50 in data set [5] is 300 nM.

`NS(=O)(=O)c1cccc(C(F)(F)F)c1` gave a concentration at 3.5 h in data set [8] of 35.6 µM. The Activity in data set [9] amounted to 36%; in [10], 27%; in data set [11], 44%; in data set [12], 53%.

Take `CS(=O)(=O)c1ccc(F)cc1C(=O)N1CCC(N(C2CC2)S(=O)(=O)c2ccc(OC(F)(F)F)cc2)CC1`: the inhibition in [7] was 0%.

Usually half-life stands for the time in which the quantity being followed falls by half. A higher half-life goes with slow decline. In general, bioavailability refers to dose-corrected exposure relative to a reference, in per cent. High values mean much systemic uptake, low ones little systemic uptake. For `O=C(c1ccccc1OC(F)(F)F)N1CCC(N(C2CC2)S(=O)(=O)c2cccc(C(F)(F)F)c2)CC1`, the Activity amounted to 17% in [13] and 23% in data set [14]. Moreover, the half-life in [15] was 1.6 h. In data set [16], the clearance was determined as 65 mL/min/kg. In addition, the AUC/dose in [17] is 0.23 µM·kg·h/mg. The molecule also gave a bioavailability in data set [18] of 47%. The remaining at 1 h, 1 µM in data set [19] turned out to be 21%; in data set [20] it was 1%. Also, the inhibition at 10 µM in data set [3] worked out at 75%. Besides, in data set [4], at 1 µM the inhibition was 21%. Moreover, the concentration for half-maximal inhibition (IC50) in data set [5] came out at 120 nM.

For the molecule `CS(=O)(=O)c1ccc(F)cc1C(=O)N1CCC(N(C2CC2)S(=O)(=O)c2ccccc2C(F)(F)F)CC1`, the inhibition in data set [7] came out at 17%.
